# Source: PubChem (several laboratories)
# Apaf1 inhib: inhibitors of human Apaf-1 apoptosome; reconstituted apoptosome caspase-3 activity, DEVD-Rh110 fluorescence; O14727; 330,000 compounds, 0.71% hits; inhibition, % at 20 µM; active = inhibition of at least 40% at 20 µM;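 note: plate controls were DMSO wells for no effect and DEVD-CHO caspase inhibitor wells for full effect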
#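 Material: reconstituted apoptosome with Apaf-1, cytochrome c, caspase-9, procaspase-3, dATP; medium: pH 7.5 Hepes buffer with CHAPS, BSA, DTT; also added: cytochrome c and DEVD-Rh110 substrate; timing: 30 min plus 50 min, RT; signal: Rh110 fluorescence intensity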
# MEKK3 PB1 HTS: modulators (inhibitors or enhancers) of MEK5 binding to human MEKK3 PB1 domain; Q99759; bead-based flow cytometry, Alexa488-MEK5 binding to MEKK3; actives lie on both sides; 0 = blocked by unlabeled MEK5, 100 = vehicle; 290,000 compounds, 1.4% hits; binding response (% of control), % at 10 µM;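 active = binding response more than 3 SD above or below the average of its plate-row segment, actives on both sides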;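 note: Alexa488 bead fluorescence after subtracting the streptavidin-only scavenger bead signal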
# MEKK2mut PB1 HTS: signal of MEK5 binding to mutant human MEKK2 PB1 domain; bead flow cytometry, Alexa488-MEK5 binding to MEKK2 mutant; percent response, % at 10 µM; 290,000 compounds, 0.35% hits; in the data active = percent response above about 24%, passing the limit was not always enough
# MEKK2wt PB1 HTS: raises or lowers MEK5 binding to wildtype human MEKK2 PB1 domain. Q9Y2U5. bead flow cytometry, Alexa488-MEK5 binding to MEKK2 WT; actives lie on both sides. binding response (% of control), % at 10 µM. 290,000 compounds, 1.1% hits. AID 1531; in the data active = binding response below about 67% or above about 130%
# UBC13 polyUb: human UBC13 polyubiquitination inhibition | P61088 | 330,000 compounds, 0.47% hits | AID 485273 | inhibition, % at 20 µM | UBC13 polyubiquitin chain formation, TR-FRET; in the data active = inhibition above about 45%, passing the limit was not always enough
# Target sequence (P61088 whole entry, looked up): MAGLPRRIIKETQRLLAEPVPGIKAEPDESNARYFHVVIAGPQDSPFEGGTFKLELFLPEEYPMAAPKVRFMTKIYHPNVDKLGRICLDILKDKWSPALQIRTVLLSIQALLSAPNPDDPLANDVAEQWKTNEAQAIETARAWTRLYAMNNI
# Apaf-1 inh conf2: confirmation of Apaf-1 inhibitors; reconstituted apoptosome, caspase-3 DEVD-Rh110 fluorescence; shares compounds with Apaf1 inhib; AID 504614; inhibition, % at 20 µM; 1,800 compounds, 25% hits;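 active = mean inhibition of at least 40% at 20 µM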;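 note: plate controls were DMSO wells for no effect and DEVD-CHO caspase inhibitor control wells for full effect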
# Rh110 quench: Rh110 signal interference in Apaf-1 inhibitor counter-screen | shares compounds with Apaf1 inhib | Rh110 fluorescence interference, quenched caspase reaction | activation (fluorescence interference), % at 20 µM | 1,800 tested, under 10 active | AID 504615;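 active = signal rise of 40% or more at 20 µM, treated as a fluorescence artifact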
# Fluor interf inh: Apaf-1 inhibitor counter-screen fluorescence artifact; shares compounds with Apaf1 inhib; fluorescence interference counterscreen, Apaf-1 assay format; IC50, µM; 460 tested, under 10 active; call rule not given here
# Active calls of the source: *; · = no result given. The list is not random: actives were taken first. Their share in the collection is about 2.9%.
SMILES,Apaf1 inhib,MEKK3 PB1 HTS,MEKK2mut PB1 HTS,MEKK2wt PB1 HTS,UBC13 polyUb,Apaf-1 inh conf2,Rh110 quench,others
O=C(N/N=C/c1cc(Br)ccc1O)C(=O)Nc1ccccc1OC(F)(F)C(F)F,·,103.0,2.0,104.0,·,·,·,
O=C(O)CC1(CC(=O)Nc2ccc3ccccc3n2)CCCCC1,-4.6,100.0,0.0,97.0,4.0,·,·,
Cc1ccc(S(=O)(=O)c2c(C)cc(C)[nH]c2=O)cc1,3.9,101.0,0.0,102.0,-1.6,·,·,
Cc1nc(C)c(NC(=O)N2CCc3ccccc32)cc1NC(=O)N1CCc2ccccc21,16.7,99.0,6.0,100.0,10.5,·,·,
Cn1c(CCN2CCCCC2)nc2cc(NC(=O)COc3ccccc3)ccc21,52.6*,101.0,3.0,110.0,5.6,15.7,1.5,
Cc1cc(=O)oc2c3c(cc(OCC(=O)NC(Cc4ccc(Cl)cc4)C(=O)O)c12)OC(C)(C)CC3 (centres undefined),-0.5,102.0,-1.0,101.0,8.5,·,·,
Cc1cc(Br)ccc1OCC(=O)NNC(=O)c1cnccn1,-16.9,89.0,-5.0,96.0,-0.5,·,·,
CC(=O)N1CC(=O)N=C1SCC(=O)Nc1nc(-c2ccccc2)c(-c2ccccc2)s1,6.2,103.0,2.0,103.0,4.7,·,·,
N#CCCN(C(=O)COC(=O)CNC(=O)C12CC3CC(CC(C3)C1)C2)c1ccccc1,37.4,·,·,·,-0.6,·,·,
CCOC(=O)c1sc(NC(=O)C(C)Sc2nnc(N)s2)nc1C (centres undefined),-8.7,89.0,-5.0,91.0,2.5,·,·,
CCOc1cc(CNc2ccc(O)cc2)cc(Br)c1OCc1ccccc1F,16.7,99.0,-3.0,102.0,-3.6,·,·,
Cc1cccnc1NC(=O)c1ccc(OCC2CCCO2)cc1 (centres undefined),54.3*,·,·,·,19.4,34.3,5.8,
O=C(CN(Cc1cccs1)C(=O)CNS(=O)(=O)c1ccccc1)NC1CCCC1,5.7,97.0,0.0,97.0,-11.1,·,·,
Clc1ccccc1-c1nn2c(-c3ccncc3)nnc2s1,46.7*,100.0,0.0,99.0,6.6,63.5*,0.3,Fluor interf inh=>100
CCCCNc1cc(NC(C)=O)cc2cc(OC)c(OC)cc12,61.8*,97.0,3.0,98.0,-41.9,83.4*,-1.0,Fluor interf inh=>100
Cc1ccc(S(=O)(=O)N(C)c2ccc(C(=O)Nc3ccccc3C(=O)N3CCOCC3)cc2)cc1,17.3,87.0,-14.0,77.0,-5.9,·,·,
COCCN1C(=O)N[C@@H](c2cccs2)C(C(C)=O)=C1C,6.2,102.0,4.0,101.0,0.0,·,·,
CCN(CC(=O)Nc1cc(Cl)ccc1C)C(=O)CCS(=O)(=O)c1ccc(C)cc1,6.3,·,·,·,3.4,·,·,
O=C(O)c1ccccc1NC(=O)c1ccccc1Nc1ccccc1,11.3,104.0,5.0,102.0,-10.4,·,·,
O=C(CCNC(=O)c1ccccc1)N/N=C/c1ccc([N+](=O)[O-])cc1,-14.3,104.0,-1.0,102.0,-4.2,·,·,
CCN1CCN(C2=C(NS(=O)(=O)c3ccc(NC(C)=O)cc3)C(=O)c3ccccc3C2=O)CC1,73.7*,99.0,4.0,104.0,-76.7,31.8,1.9,
CCCN(CC1CC1)c1nc(N)c2c(N)nc(OC)cc2c1C#N,93.2*,99.0,-2.0,98.0,-2.9,6.5,0.7,
CCOc1ccc(OCCSc2ccc(S(=O)(=O)N3CCN(C)CC3)cn2)cc1,55.0*,·,·,·,36.9,18.3,5.2,
COc1ccc(/C=C/C(=O)OCC(=O)Nc2cc(C(N)=O)cc(C(N)=O)c2)cc1,11.3,106.0,3.0,108.0,-0.9,·,·,
Cc1ccc(N=Cc2sc(O)c3ccccc23)cc1,22.0,109.0,1.0,99.0,-28.3,·,·,
SMILES,Apaf1 inhib,MEKK3 PB1 HTS,MEKK2mut PB1 HTS,MEKK2wt PB1 HTS,UBC13 polyUb,Apaf-1 inh conf2,Rh110 quench,others
Cc1cc(C)cc(NC(=O)CSc2nc3c(oc4ccccc43)c(=O)n2-c2ccccc2)c1,19.5,124.0,0.0,98.0,-28.6,·,·,
Cn1c(CN2CCCC2)nc2cc(NC(=O)COc3ccccc3)ccc21,53.4*,103.0,0.0,105.0,2.0,20.0,3.1,
CCC(C)(C)n1nnnc1CN1CCC(O)(c2cccc(C(F)(F)F)c2)CC1,-0.3,105.0,-3.0,105.0,0.5,·,·,
Cc1ccccc1S(=O)(=O)NNC(=O)C(=O)NNc1ccccn1,2.8,·,·,·,4.4,·,·,
COC(=O)C1=C(C)N(Cc2ccccc2)C(=NCc2ccc(OC)cc2)N[C@H]1c1ccccc1,51.3*,·,·,·,43.8,12.1,6.1,
C=CCN(c1ccccc1)S(=O)(=O)c1cccc(C(=O)NCC2CCCO2)c1 (centres undefined),21.3,103.0,5.0,111.0,15.4,·,·,
C[C@H](NC(=O)c1ccc(C(C)(C)C)cc1)C(=O)N1CCN(C/C=C/c2ccccc2)CC1,42.7*,·,·,·,5.6,17.6,11.9,
Cn1c(Cc2ccccc2)n[nH]c1=S,41.5*,100.0,-1.0,100.0,8.8,2.2,2.5,
O=C(NCCc1ccccc1)c1ccccc1SCC(=O)N1CCCC1,60.3*,103.0,8.0,117.0,31.1,36.0,2.1,
CN1CCN(S(=O)(=O)c2ccc(NC(=O)c3ccccc3Cl)cc2)CC1,-7.6,100.0,2.0,105.0,-5.4,·,·,
CSc1nc(Cl)cc(Nc2ccc(O)cc2)n1,-0.8,103.0,-5.0,95.0,1.6,·,·,
O=[N+]([O-])c1cc(CN2CCN(c3cccc(C(F)(F)F)c3)CC2)c2cccnc2c1O,41.6*,98.0,-2.0,88.0,-42.1,24.0,5.2,
COC(=O)CCC(=O)OC1(C)C(=O)C=C2C=C(C3CC3)N(C3CC3)C=C2C1=O (centres undefined),53.6*,109.0,5.0,96.0,-38.0,37.1,-1.9,
Cn1ccc2cc3c(cc21)CCN3C(=O)Nc1cccnc1,66.0*,·,·,·,-19.6,15.3,4.6,
O=C1Nc2cc(Cl)c(Cl)cc2N(O)N1c1cccc(Cl)c1,44.2*,101.0,2.0,101.0,2.1,13.1,-2.1,
CC(C)N1C(=O)NC2(c3ccccc3)N(C)C(=O)N(C)C12c1ccccc1 (centres undefined),-7.0,105.0,-6.0,99.0,2.9,·,·,
CCOC(=O)N1CCN(C2=C(NS(=O)(=O)c3ccc(NC(C)=O)cc3)C(=O)c3ccccc3C2=O)CC1,83.3*,96.0,1.0,101.0,-86.3,25.4,11.2,
Cc1ccc(NC2=C(NC(=O)c3ccccc3)C(=O)c3ccccc3C2=O)cc1Cl,67.3*,96.0,12.0,114.0,-119.1,64.4*,6.7,Fluor interf inh=>100
Cc1nnn(C23CC4CC(CC(CC(=O)Nc5ccc(C)c(C)c5)(C4)C2)C3)n1,2.8,103.0,-1.0,103.0,5.2,·,·,
CC(C)CN(C(=O)CSc1nnnn1-c1ccccc1)c1c(N)n(CC(C)C)c(=O)[nH]c1=O,1.2,100.0,-3.0,95.0,-4.9,·,·,
